The half-life is how long it takes for the measured level to halve.

The test system of data set [1] is Rattus norvegicus. The experiment in a line: Neuroprotective activity against middle cerebral artery occlusion-induced ischemia-reperfusion injury Sprague-Dawley rat model assessed as decrease in neurologic deficit scores at 95 to 9500 microg/kg, iv treated immediately reperfusion in presence of PTIO measured after 24 hrs. It counts as functional, organism-based. The conditions noted are these: dose 95-9500 µg/kg. The essentials: (§1)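 Male SD rats (12 weeks, 200–220 g; N = 8/group) underwent MCAO under […] (350 mg/kg) using a nylon intraluminal suture for 2 h, then reperfusion. Compound (95, 950 or 9500 μg/kg) was given iv immediately after reperfusion; where used, PTIO 1 mg/kg iv was given 30 min before. At 24 h, blinded scoring covered Longa neurological deficit, TTC infarct area/whole area, and edema from wet/dry brain weight (105 °C, 24 h).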

Data set [2] relates to Rattus norvegicus. In words: Neuroprotective activity against middle cerebral artery occlusion-induced ischemia-reperfusion injury Sprague-Dawley rat model assessed as increase in CD31 expression in cerebral ischemic penumbra at 95 to 950 microg/kg, iv treated immediately reperfusion measured after 24 hrs in presence of PTIO by immunofluoresence assay. The class given is functional, organism-based. The conditions noted are these: dose 95-950 µg/kg.

Data set [3] has as its system Rattus norvegicus. The experiment in a line: Neuroprotective activity against middle cerebral artery occlusion-induced ischemia-reperfusion injury Sprague-Dawley rat model assessed as increase in CD31 expression in cerebral ischemic penumbra at 95 to 950 microg/kg, iv treated immediately reperfusion measured after 24 hrs by immunofluoresence assay. It counts as functional, organism-based. The conditions noted are these: dose 95-950 µg/kg.

Data set [4] relates to Cortical neurone. In words: Neuroprotective activity against in OGD/R-induced rat cortical neuron cytotoxicity assessed as activation of NO/cGMP/PKG pathway by measuring increase in PKG expression pretreated at 1.8 uM for 24 hrs followed by subjected to OGD for 2 hrs measured after 24 hrs under normoxic condition in presence of NS2028 by Western blot analysis. It counts as functional, tissue-based.

Data set [5] is described as follows: GSH reactivity assessed as reaction rate measured at 8 equiv of GSH upto 24 hrs by HPLC analysis. The class given is ADME.
Data set [6] concerns Rattus norvegicus. In words: Neuroprotective activity against middle cerebral artery occlusion-induced ischemia-reperfusion injury Sprague-Dawley rat model assessed as decrease in cerebral edema degree at 95 to 9500 microg/kg, iv treated immediately reperfusion in presence of PTIO measured after 24 hrs. It counts as functional, organism-based. The conditions noted are these: dose 95-9500 µg/kg. In outline:
as §1

Data set [7] is described as follows: Neuroprotective activity against in OGD/R-induced rat primary cortical neuron apoptosis assessed as viable cells pretreated at 1.8 uM for 24 hrs followed by subjected to OGD for 2 hrs measured after 24 hrs under normoxic condition by PI/FITC-H staining based flow cytometry (reference value: 31.55%). The conditions noted are these: Cortical neurone, read-out: Activity. The class given is functional. In outline: (§2)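 Cortical neurons were isolated from SD rat cortex by enzymatic digestion, plated on poly-lysine in 10% FBS DMEM, and pretreated 24 h at 1.8 μM in basal medium with 2% B27. OGD was run in glucose/FBS-free DMEM under 1% O₂, followed by 24 h reoxygenation in 10% FBS DMEM. Viability was read by MTT; apoptosis was also assessed. Three independent experiments.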
(A flow cytometer gives signals particle by particle.)

Data set [8] is described as follows: Drug metabolism in Sprague-Dawley rat assessed as peak nitrite release in plasma at 10 mg/kg, iv measured upto 120 mins by ion chromatography. The class given is ADME, organism-based. The conditions noted are these: in vivo, 2 h. In outline:
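Male SD rats (N = 3/group) received a single iv dose. Plasma was sampled at 2, 5, 15, 30, 60, 90 and 120 min. Nitrite was quantified by ion chromatography. Values are mean ± SD.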

Data set [9] in a line: Stability of the compound under dark condition at 200 uM measured after 24 hrs by HPLC analysis. The class given is physicochemical.
The nature of data set [10]: GSH reactivity assessed as reaction rate measured at 1 equiv of GSH upto 24 hrs by HPLC analysis. It counts as ADME.
Data set [11] deals with Cortical neurone. The experiment in a line: Effect on Nrf2 mRNA transcript level in OGD/R-induced rat primary cortical neuron pretreated at 1.8 uM for 24 hrs followed by subjected to OGD for 2 hrs measured after 24 hrs under normoxic condition by RT-qPCR analysis. The class given is functional, tissue-based. The essentials:
(§3)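 Primary rat cortical neurons were pretreated with 1.8 μM compound for 24 h, given 2 h OGD, then 24 h normoxic culture. Nrf2, HO-1 and NQO1 mRNA were measured by RT-qPCR. Cytoplasmic and nuclear protein (30 μg/lane) were blotted for Nrf2, with lamin A and β-actin as references, and quantified by densitometry as the nuclear:cytoplasmic ratio. Three independent experiments, mean ± SD.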

Data set [12] has as its system Rattus norvegicus. In words: Neuroprotective activity against middle cerebral artery occlusion-induced ischemia-reperfusion injury Sprague-Dawley rat model assessed as increase in Ki67+ cells in cerebral ischemic penumbra at 95 to 950 microg/kg, iv treated immediately reperfusion measured after 24 hrs by immunofluoresence assay. The conditions noted are these: dose 95-950 µg/kg. It counts as functional, organism-based.

Data set [13] is described as follows: GSH reactivity assessed as reaction rate measured at 32 equiv of GSH upto 24 hrs by HPLC analysis. It counts as ADME.
Data set [14] has as its system Cortical neurone. The experiment in a line: Induction of HO-1 mRNA transcript level in OGD/R-induced rat primary cortical neuron pretreated at 1.8 uM for 24 hrs followed by subjected to OGD for 2 hrs measured after 24 hrs under normoxic condition by RT-qPCR analysis. It counts as functional, tissue-based. In outline: as §3
Data set [15] relates to Cortical neurone. The experiment in a line: Neuroprotective activity against in OGD/R-induced rat cortical neuron cytotoxicity assessed as decrease in cell viability pretreated at 1.8 uM for 24 hrs followed by subjected to OGD for 2 hrs measured after 24 hrs under normoxic condition i n presence of ML385 by MTT assay. The class given is functional, tissue-based. The essentials: as §2
A general note: Formazan colour is commonly taken as a measure of viable cells.

Data set [16] has as its system Cortical neurone. The experiment in a line: Neuroprotective activity against in OGD/R-induced rat cortical neuron cytotoxicity assessed as decrease in cell viability pretreated at 1.8 uM for 24 hrs followed by subjected to OGD for 2 hrs measured after 24 hrs under normoxic condition by MTT assay. It counts as functional, tissue-based. In outline:
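Primary rat cortical neurons from enzymatically digested cortex, plated on poly-lysine in DMEM/10% FBS for 4 h. Pretreated 24 h in neuron basal medium with 2% B27, then glucose/FBS-free DMEM at 1% O2. Returned to 10% FBS DMEM under normoxia for 24 h. Viability by MTT; three independent experiments, mean SD.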

A short description of data set [17]: Drug metabolism assessed as nitric oxide release in presence of bovine plasma at 200 uM measured after 1 hr by Griess reagent based assay. The class given is ADME, cell-free, Bos taurus. The conditions noted are these: cattle. Background: The Griess reaction detects nitrite, a stable product of nitric oxide.
Data set [18] can be described thus: Stability of the compound in pH 6 phosphate buffer assessed as half life at 200 uM measured after 24 hrs by HPLC analysis. The class given is physicochemical. The conditions noted are these: phosphate buffer pH 6, pH 6.
For data set [19], the system named is Rattus norvegicus. The experiment in a line: Neuroprotective activity against middle cerebral artery occlusion-induced ischemia-reperfusion injury Sprague-Dawley rat model assessed as decrease in cerebral infarct volume at 950 microg/kg, iv pretreated for 2 hrs followed by reperfusion measured after 24 hrs in presence of PTIO. The class given is functional, organism-based. The conditions noted are these: dose 950.0 µg/kg. The essentials:
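Male SD rats (N = 8/group) were dosed iv at 95, 950 or 9500 μg/kg 2 h before 2 h MCAO (nylon suture, chloral hydrate anesthesia), then reperfused. Where used, PTIO 1 mg/kg iv was given 30 min before compound. At 24 h, blinded assessment covered Longa deficit score, TTC-stained 2 mm sections (infarct area/whole area), and edema by wet/dry weight.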

For data set [20], the system named is Rattus norvegicus. In words: Neuroprotective activity against middle cerebral artery occlusion-induced ischemia-reperfusion injury Sprague-Dawley rat model assessed as decrease in brain infarct volume at 95 to 9500 microg/kg, iv treated immediately reperfusion measured after 24 hrs. It counts as functional, organism-based. Conditions: dose 95-9500 µg/kg. In outline:
as §1

Data set [21] in a line: Neuroprotective activity against in OGD/R-induced rat cortical neuron apoptosis assessed as late apoptotic cells pretreated at 1.8 uM for 24 hrs followed by subjected to OGD for 2 hrs measured after 24 hrs under normoxic condition by PI/FITC-H staining based flow cytometry (reference value: 6.31%). The class given is functional, Cortical neurone.
Data set [22] can be described thus: Photostability of the compound under light at 200 uM measured after 24 hrs by HPLC analysis. The class given is physicochemical.

Calls of active or inactive are those of the source. No cut-off for these calls is given here.

As to `O=C(/C(=C/c1ccccc1)C[N+](=O)[O-])c1ccccc1`, the outcome with Rattus norvegicus [1], with Rattus norvegicus [2], in the data set with Cortical neurone [4], in the data set on Rattus norvegicus [6], in the data set with Cortical neurone [11] and with Rattus norvegicus [19] was inactive. Further, the outcome in the data set with Rattus norvegicus [3], in the data set on Rattus norvegicus [12], with Cortical neurone [14], with Cortical neurone [15], with Cortical neurone [16] and in the data set with Rattus norvegicus [20] was Active. Besides, the Activity is 0.0363 h⁻¹ in [5], 0.0214 h⁻¹ in data set [10], 0.056 h⁻¹ in data set [13] and 1.72% in data set [21]. The viability at 1.8 µM in [7] is 69.8%. The Drug metabolism result in [8] and in [17] was “Metabolite_Detected” throughout. Besides, the Stability result in data set [9] and in data set [22] was “Stable” in each case. In [18], the half-life at 200 µM was 66 min.

For the origin of these results see ChEMBL document CHEMBL5029154, “Design, Synthesis, and Biological Evaluation of Organic Nitrite (NO2-) Donors as Potential Anticerebral Ischemia Agents” (J Med Chem, 2021).
